Data set [1] can be described thus: Induction of self-assembly of the compound in DMSO at 1 uM by fluorescence spectroscopic analysis. Format: physicochemical. The procedure, abridged:
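Self-assembly of NBD-labelled peptide (1 μM) in 1:1 DMSO/MES (25 mM, pH 6.6) was followed as fluorescence decrease over time.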

The nature of data set [2]: Cellular uptake in intracellular vesicle of rat L6 cells at 10 uM after 4 hrs by WGA/Hoechst staining-based confocal fluorescent microscopic analysis. Format: ADME, cell-based. Particulars: l6, 4 h; call rule not given here. The procedure, abridged:
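Live L6 myotubes on glass-bottom dishes were given NBD-labelled peptide (10 μM) for 4 h in medium with 1% FBS, then washed. Nuclei were stained with Hoechst and membranes with Alexa Fluor-WGA. Imaging was by confocal microscopy at 37 °C.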

Data set [3] is described as follows: Antioxidant activity assessed as inhibition of H2O2-induced ROS production by DCFH assay. Format: functional. The procedure, abridged:
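DCFH oxidation assay: H2O2 (0.5 mM) was incubated with DCFH with or without the test agent, and the DCF formed was read fluorometrically. Free His and Trolox served as controls.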

As for `O=C1N[C@H](CCCCNc2ccc([N+](=O)[O-])c3nonc23)C(=O)N[C@@H](Cc2c[nH]cn2)C(=O)N[C@H](Cc2c[nH]c3ccccc23)C(=O)N[C@@H](Cc2c[nH]c3ccccc23)C(=O)N[C@H](Cc2c[nH]cn2)C(=O)N[C@@H](Cc2c[nH]cn2)C(=O)N[C@H](Cc2c[nH]cn2)C(=O)N[C@H]1Cc1c[nH]cn1`, the outcome in data set [1] was Active. Further, the Drug uptake entry in data set [2] is recorded as “Active”. In addition, the EC50 in data set [3] turned out to be 300 nM.

Usually EC50 stands for the concentration at which the effect is half-maximal.

Source of the values: ChEMBL document CHEMBL2439985, “Multifunctional cyclic D,L-α-peptide architectures stimulate non-insulin dependent glucose uptake in skeletal muscle cells and protect them against oxidative stress” (J Med Chem, 2013).
